This note sets out measurements from ChEMBL document CHEMBL2150988, “Preparation and optimization of new 4-(morpholin-4-yl)-(6-oxo-1,6-dihydropyrimidin-2-yl)amide derivatives as PI3Kβ inhibitors” (Bioorg Med Chem Lett, 2012).

Data set [1] is described as follows: Inhibition of Akt phosphorylation at S473 in PTEN deficient human PC3 cells. It counts as cell-based. As to conditions: PC-3.
Data set [2] has as its target Serine/threonine-protein kinase mTOR (Homo sapiens, UniProt P42345). Nature of the data set: Inhibition of mTOR.
The nature of data set [3]: Drug metabolism in mouse liver microsomes after 20 mins. The conditions noted are these: read-out: Drug metabolism. The data set is classed as ADME, Microsome. The method, boiled down:
(§1)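 Liver microsomes (human or mouse) incubated with compound for 20 min; %lability reported as % of compound metabolized.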
A general note: Liver microsomes are a subcellular fraction often used to study metabolism.

A further data set concerns the target Cytochrome P450 3A4 (Homo sapiens, UniProt P08684). Nature of the data set: Inhibition of human recombinant CYP3A4. It counts as ADME.
Data set [4] has as its target Phosphatidylinositol 4,5-bisphosphate 3-kinase catalytic subunit gamma isoform (Homo sapiens, UniProt P48736). Nature of the data set: Inhibition of PI3Kgamma.
Data set [5] can be described thus: Apparent permeability across human Caco2/TC7 cells. The conditions noted are these: Caco-2. The data set is classed as ADME, cell-based. The method, boiled down:
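Caco-2 TC7 clone monolayers; transport measured in both apical-to-basolateral and basolateral-to-apical directions, giving Papp (nm/s) and an efflux ratio.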
Background: Caco-2 cells form a polarised layer with tight junctions and transporters.

Data set [6] in a line: Equilibrium solubility of the compound in phosphate buffer at pH 7.4 after 16 hrs by HPLC analysis. It counts as physicochemical.
Data set [7] is described as follows: Drug metabolism in human liver microsomes after 20 mins. The data set is classed as ADME, Microsome. As to conditions: read-out: Drug metabolism. Put shortly:
as §1

Data set [8] concerns the target T1, Phosphatidylinositol 4,5-bisphosphate 3-kinase catalytic subunit delta isoform (Homo sapiens, UniProt O00329).
T1 sequence (O00329 whole entry): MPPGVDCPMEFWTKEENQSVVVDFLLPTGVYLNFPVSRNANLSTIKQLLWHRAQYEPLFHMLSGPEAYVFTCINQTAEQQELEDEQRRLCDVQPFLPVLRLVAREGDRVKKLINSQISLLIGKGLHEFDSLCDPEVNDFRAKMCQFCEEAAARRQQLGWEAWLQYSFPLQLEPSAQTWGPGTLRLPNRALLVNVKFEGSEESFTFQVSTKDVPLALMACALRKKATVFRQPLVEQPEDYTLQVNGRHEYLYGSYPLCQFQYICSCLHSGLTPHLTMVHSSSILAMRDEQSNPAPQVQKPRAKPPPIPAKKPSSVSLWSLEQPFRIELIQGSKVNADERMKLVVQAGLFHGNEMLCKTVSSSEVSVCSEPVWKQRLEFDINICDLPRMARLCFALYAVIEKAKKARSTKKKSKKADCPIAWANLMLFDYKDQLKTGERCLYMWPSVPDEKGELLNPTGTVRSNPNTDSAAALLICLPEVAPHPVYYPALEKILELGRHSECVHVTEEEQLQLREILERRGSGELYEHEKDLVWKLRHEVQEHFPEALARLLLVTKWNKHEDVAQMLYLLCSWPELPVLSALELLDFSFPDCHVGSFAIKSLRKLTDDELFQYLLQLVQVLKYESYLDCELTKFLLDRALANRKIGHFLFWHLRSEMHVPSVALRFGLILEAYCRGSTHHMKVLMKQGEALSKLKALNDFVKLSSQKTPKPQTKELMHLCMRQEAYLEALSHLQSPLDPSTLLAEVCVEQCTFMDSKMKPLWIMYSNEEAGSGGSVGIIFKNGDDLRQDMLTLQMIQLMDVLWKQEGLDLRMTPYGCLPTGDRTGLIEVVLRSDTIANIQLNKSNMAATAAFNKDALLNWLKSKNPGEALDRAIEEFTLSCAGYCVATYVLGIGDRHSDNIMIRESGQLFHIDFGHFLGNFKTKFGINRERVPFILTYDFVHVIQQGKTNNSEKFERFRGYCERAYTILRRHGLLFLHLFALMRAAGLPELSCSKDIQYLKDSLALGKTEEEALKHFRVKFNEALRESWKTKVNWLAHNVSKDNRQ
The data set can be described thus: Inhibition of PI3Kdelta.

The subject of data set [9] is Mus musculus. Nature of the data set: Inhibition of Akt phosphorylation at T308 in PTEN deficient human PC3 cells xenografted SCID mouse tumor at 30 mg/kg, po administered as solution after 6 hrs. It counts as functional. As to conditions: PC-3, 6 h.
In data set [10] the target is Phosphatidylinositol 4,5-bisphosphate 3-kinase catalytic subunit alpha isoform (Homo sapiens, UniProt P42336). Nature of the data set: Inhibition of PI3Kalpha.
Sequence of Phosphatidylinositol 4,5-bisphosphate 3-kinase catalytic subunit alpha isoform (P42336 whole entry, canonical isoform): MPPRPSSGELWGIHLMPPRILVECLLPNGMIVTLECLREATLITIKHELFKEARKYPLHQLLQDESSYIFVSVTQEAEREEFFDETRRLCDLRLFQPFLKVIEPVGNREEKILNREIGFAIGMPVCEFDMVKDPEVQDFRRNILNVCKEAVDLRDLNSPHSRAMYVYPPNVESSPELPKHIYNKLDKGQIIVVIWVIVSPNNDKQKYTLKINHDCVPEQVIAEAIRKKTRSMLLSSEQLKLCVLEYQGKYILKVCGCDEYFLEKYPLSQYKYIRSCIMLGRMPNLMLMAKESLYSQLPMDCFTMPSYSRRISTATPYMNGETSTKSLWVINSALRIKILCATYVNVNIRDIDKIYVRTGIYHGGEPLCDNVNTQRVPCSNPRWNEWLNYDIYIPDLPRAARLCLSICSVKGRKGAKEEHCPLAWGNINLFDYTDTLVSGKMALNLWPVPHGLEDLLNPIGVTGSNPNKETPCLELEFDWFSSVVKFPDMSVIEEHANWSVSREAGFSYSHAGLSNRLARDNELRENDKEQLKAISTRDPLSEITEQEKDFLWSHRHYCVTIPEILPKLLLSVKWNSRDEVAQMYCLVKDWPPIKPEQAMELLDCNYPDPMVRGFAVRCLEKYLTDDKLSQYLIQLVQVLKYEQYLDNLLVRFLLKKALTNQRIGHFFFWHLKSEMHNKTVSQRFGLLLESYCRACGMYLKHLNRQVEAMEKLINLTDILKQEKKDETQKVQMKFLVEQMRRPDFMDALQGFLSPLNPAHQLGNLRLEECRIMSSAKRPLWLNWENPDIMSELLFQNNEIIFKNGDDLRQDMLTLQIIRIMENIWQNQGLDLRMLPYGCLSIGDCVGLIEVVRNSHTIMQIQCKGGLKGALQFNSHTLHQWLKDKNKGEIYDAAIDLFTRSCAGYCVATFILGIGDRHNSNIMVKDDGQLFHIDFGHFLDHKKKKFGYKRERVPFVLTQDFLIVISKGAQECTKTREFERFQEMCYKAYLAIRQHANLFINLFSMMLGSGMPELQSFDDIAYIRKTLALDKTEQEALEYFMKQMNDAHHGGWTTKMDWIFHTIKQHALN
Data set [11] relates to Mus musculus. The data set can be described thus: Inhibition of Akt phosphorylation at T308 in PTEN deficient human PC3 cells xenografted SCID mouse tumor at 30 mg/kg, po administered as solution after 1 hr. The data set is classed as functional. The conditions noted are these: PC-3, 1 h. A general note: Xenograft models place foreign cells or tissue in a host animal.
Data set [12] can be described thus: Plasma concentration in SCID mouse xenografted with PTEN deficient human PC3 cells at 244 mg/kg, po administered as suspension after 6 hrs. The data set is classed as ADME, organism-based, PC-3. Also noted: dose 244 mg/kg, route oral. Put shortly:
(§2)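 SCID mice bearing PTEN-deficient PC3 prostate tumor xenografts given a single oral dose, either 30 mg/kg in solution or 244 mg/kg in suspension; drug levels in plasma and tumor measured at 1 and 6 h after dosing.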

Data set [13] can be described thus: Drug uptake in PTEN deficient human PC3 cells xenografted SCID mouse tumor at 244 mg/kg, po administered as suspension after 1 hr. It counts as ADME, organism-based, Neoplasm, PC-3. Also noted: dose 244 mg/kg, route oral. As to conditions: tumor (PC3 xenograft), read-out: Drug uptake. Put shortly: as §2
The subject of data set [14] is Mus musculus. Nature of the data set: Inhibition of Akt phosphorylation at S473 in PTEN deficient human PC3 cells xenografted SCID mouse tumor at 30 mg/kg, po administered as solution after 6 hrs. The data set is classed as functional. The conditions noted are these: PC-3, 6 h.
The nature of data set [15]: Drug uptake in PTEN deficient human PC3 cells xenografted SCID mouse tumor at 30 mg/kg, po administered as solution after 6 hrs. The conditions noted are these: tumor (PC3 xenograft), read-out: Drug uptake. The data set is classed as ADME, organism-based, Neoplasm, PC-3. More on the design: dose 30 mg/kg, route oral. The method, boiled down:
as §2

For data set [16], the system named is Mus musculus. The data set can be described thus: Inhibition of Akt phosphorylation at T308 in PTEN deficient human PC3 cells xenografted SCID mouse tumor at 244 mg/kg, po administered as suspension after 6 hrs. As to conditions: PC-3, 6 h. It counts as functional.
Data set [17] can be described thus: Oral bioavailability in SCID mouse at 10 mg/kg. It counts as ADME, organism-based. As to conditions: in vivo.
The nature of data set [18]: Plasma concentration in SCID mouse xenografted with PTEN deficient human PC3 cells at 30 mg/kg, po administered as solution after 1 hr. The data set is classed as ADME, organism-based, PC-3. More on the design: dose 30 mg/kg, route oral. The method, boiled down:
as §2

Data set [19] can be described thus: Drug uptake in PTEN deficient human PC3 cells xenografted SCID mouse tumor at 30 mg/kg, po administered as solution after 1 hr. It counts as ADME, organism-based, Neoplasm, PC-3. As to conditions: tumor (PC3 xenograft), read-out: Drug uptake. Also noted: dose 30 mg/kg, route oral. The method, boiled down: as §2
Data set [20] is described as follows: Drug uptake in PTEN deficient human PC3 cells xenografted SCID mouse tumor at 244 mg/kg, po administered as suspension after 6 hrs. Also noted: dose 244 mg/kg, route oral. As to conditions: tumor (PC3 xenograft), read-out: Drug uptake. The data set is classed as ADME, organism-based, Neoplasm, PC-3. The method, boiled down:
as §2

Data set [21] can be described thus: Terminal elimination half life in SCID mouse at 10 mg/kg, po. It counts as ADME, organism-based. Also noted: dose 10 mg/kg, route oral. As to conditions: in vivo, read-out: beta t1/2 (converted).
A short description of data set [22]: Plasma concentration in SCID mouse xenografted with PTEN deficient human PC3 cells at 30 mg/kg, po administered as solution after 6 hrs. It counts as ADME, organism-based, PC-3. Also noted: dose 30 mg/kg, route oral. The method, boiled down:
as §2

Data set [23] relates to Mus musculus. Nature of the data set: Inhibition of Akt phosphorylation at S473 in PTEN deficient human PC3 cells xenografted SCID mouse tumor at 244 mg/kg, po administered as suspension after 1 hr. The data set is classed as functional. The conditions noted are these: PC-3, 1 h.
The subject of data set [24] is Mus musculus. The data set can be described thus: Hepatic clearance in SCID mouse at 3 mg/kg, iv. As to conditions: in vivo. It counts as ADME, organism-based, Liver. More on the design: dose 3 mg/kg, route intravenous.
Data set [25] is described as follows: Volume of distribution at steady state in SCID mouse at 3 mg/kg, iv. It counts as ADME, organism-based. Also noted: dose 3 mg/kg, route intravenous. As to conditions: in vivo, read-out: Vdss.
The test system of data set [26] is Mus musculus. Nature of the data set: Inhibition of Akt phosphorylation at S473 in PTEN deficient human PC3 cells xenografted SCID mouse tumor at 244 mg/kg, po administered as suspension after 6 hrs. It counts as functional. The conditions noted are these: PC-3, 6 h.
Data set [27] can be described thus: Efflux ratio of permeability […] in human Caco2/TC7 cells. The data set is classed as ADME, cell-based. The method, boiled down: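 Caco-2 TC7 clone cells grown as a monolayer; compound transport measured in both directions, apical to basolateral (A–B) and basolateral to apical (B–A); apparent permeability (Papp) read out, and efflux ratio derived from the two directional measurements.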

Data set [28] can be described thus: Plasma concentration in SCID mouse xenografted with PTEN deficient human PC3 cells at 244 mg/kg, po administered as suspension after 1 hr. It counts as ADME, organism-based, PC-3. More on the design: dose 244 mg/kg, route oral. Put shortly:
as §2

Data set [29] relates to Mus musculus. Nature of the data set: Inhibition of Akt phosphorylation at S473 in PTEN deficient human PC3 cells xenografted SCID mouse tumor at 30 mg/kg, po administered as solution after 1 hr. It counts as functional. The conditions noted are these: PC-3, 1 h.
For data set [30], the target named is Phosphatidylinositol 4,5-bisphosphate 3-kinase catalytic subunit beta isoform (Homo sapiens, UniProt P42338). Nature of the data set: Inhibition of PI3Kbeta.
Sequence of Phosphatidylinositol 4,5-bisphosphate 3-kinase catalytic subunit beta isoform (P42338 whole entry, canonical isoform): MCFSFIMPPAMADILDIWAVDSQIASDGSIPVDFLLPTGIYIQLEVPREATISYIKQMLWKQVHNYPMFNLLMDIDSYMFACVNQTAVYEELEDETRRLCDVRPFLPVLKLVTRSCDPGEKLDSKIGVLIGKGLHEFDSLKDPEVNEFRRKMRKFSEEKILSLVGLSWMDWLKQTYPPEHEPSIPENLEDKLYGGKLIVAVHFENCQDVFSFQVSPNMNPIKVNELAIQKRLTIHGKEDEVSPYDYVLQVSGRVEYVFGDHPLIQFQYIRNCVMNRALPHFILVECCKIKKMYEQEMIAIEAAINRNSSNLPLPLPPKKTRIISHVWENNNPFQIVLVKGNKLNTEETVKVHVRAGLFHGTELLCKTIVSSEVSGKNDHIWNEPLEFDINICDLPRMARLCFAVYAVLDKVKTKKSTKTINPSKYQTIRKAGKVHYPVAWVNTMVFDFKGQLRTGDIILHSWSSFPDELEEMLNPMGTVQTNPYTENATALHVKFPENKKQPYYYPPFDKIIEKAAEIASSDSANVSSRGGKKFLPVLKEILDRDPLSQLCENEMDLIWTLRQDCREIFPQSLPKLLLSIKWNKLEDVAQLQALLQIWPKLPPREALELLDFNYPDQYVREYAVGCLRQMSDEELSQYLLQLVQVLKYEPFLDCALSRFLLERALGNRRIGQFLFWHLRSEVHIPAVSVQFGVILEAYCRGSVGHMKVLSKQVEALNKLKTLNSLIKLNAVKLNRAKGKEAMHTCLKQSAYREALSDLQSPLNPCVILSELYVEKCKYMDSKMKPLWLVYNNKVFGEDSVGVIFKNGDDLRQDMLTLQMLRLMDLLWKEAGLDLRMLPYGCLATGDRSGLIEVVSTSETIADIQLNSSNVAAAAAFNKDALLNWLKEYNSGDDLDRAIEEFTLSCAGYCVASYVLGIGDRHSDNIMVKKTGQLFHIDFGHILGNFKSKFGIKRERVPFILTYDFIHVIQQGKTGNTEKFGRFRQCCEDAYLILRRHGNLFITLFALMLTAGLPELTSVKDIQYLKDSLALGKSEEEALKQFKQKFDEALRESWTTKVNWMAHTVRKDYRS
In data set [31] the test system is Mus musculus. Nature of the data set: Inhibition of Akt phosphorylation at T308 in PTEN deficient human PC3 cells xenografted SCID mouse tumor at 244 mg/kg, po administered as suspension after 1 hr. The conditions noted are these: PC-3, 1 h. It counts as functional.

Values after ≈ are worked out from the molar mass of the structure shown.

Sequence of Phosphatidylinositol 4,5-bisphosphate 3-kinase catalytic subunit gamma isoform (P48736 whole entry, canonical isoform): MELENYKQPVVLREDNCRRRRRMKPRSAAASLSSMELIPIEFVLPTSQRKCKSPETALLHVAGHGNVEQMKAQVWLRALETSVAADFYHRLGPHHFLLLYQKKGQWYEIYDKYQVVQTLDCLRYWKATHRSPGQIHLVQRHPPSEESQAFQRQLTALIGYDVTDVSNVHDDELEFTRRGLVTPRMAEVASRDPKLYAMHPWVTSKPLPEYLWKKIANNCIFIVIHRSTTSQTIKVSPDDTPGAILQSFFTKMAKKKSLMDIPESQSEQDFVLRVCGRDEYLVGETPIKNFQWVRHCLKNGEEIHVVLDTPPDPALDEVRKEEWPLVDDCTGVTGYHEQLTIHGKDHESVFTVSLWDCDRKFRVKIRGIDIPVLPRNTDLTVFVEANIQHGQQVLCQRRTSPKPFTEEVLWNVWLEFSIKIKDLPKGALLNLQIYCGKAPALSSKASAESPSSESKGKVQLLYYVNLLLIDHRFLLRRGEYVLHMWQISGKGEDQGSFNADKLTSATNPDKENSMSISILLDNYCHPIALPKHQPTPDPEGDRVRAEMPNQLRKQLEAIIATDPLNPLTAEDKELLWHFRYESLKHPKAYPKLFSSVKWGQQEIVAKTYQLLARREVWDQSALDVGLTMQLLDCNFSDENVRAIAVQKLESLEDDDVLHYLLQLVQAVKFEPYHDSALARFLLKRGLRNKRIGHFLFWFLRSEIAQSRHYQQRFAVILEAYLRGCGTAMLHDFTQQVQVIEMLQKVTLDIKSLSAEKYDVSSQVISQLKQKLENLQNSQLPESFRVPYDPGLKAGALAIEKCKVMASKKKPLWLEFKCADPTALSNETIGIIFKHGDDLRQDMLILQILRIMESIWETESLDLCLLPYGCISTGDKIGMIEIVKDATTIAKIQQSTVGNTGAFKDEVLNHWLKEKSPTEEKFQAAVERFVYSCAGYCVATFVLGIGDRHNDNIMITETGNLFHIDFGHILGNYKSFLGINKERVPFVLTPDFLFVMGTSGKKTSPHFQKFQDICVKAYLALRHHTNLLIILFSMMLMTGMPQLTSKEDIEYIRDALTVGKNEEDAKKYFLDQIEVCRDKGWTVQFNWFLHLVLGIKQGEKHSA
Sequence of Cytochrome P450 3A4 (P08684 whole entry, canonical isoform): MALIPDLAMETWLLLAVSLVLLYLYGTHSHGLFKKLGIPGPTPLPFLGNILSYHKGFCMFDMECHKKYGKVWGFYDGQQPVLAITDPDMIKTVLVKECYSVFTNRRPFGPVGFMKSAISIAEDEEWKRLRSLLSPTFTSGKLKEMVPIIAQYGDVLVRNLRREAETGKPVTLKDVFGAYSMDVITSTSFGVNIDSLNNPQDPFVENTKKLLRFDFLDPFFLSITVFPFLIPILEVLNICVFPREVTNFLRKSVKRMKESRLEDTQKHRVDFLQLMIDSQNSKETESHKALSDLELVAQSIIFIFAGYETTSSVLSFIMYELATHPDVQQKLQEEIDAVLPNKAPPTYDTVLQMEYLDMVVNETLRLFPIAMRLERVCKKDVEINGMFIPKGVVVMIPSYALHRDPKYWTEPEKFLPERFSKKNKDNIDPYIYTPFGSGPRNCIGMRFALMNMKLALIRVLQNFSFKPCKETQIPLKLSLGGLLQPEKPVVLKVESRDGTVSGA

As a reminder, the IC50 is the midpoint of a concentration-inhibition curve. One may read the Papp as the rate of passage across a membrane or cell layer, normalised by area and donor concentration. Usually solubility (thermodynamic) stands for the concentration in solution at equilibrium with solid. For the compound `O=C(Cc1nc(N2CCOCC2)cc(=O)[nH]1)Nc1ccccc1`, the IC50 in data set [1] is 0.068 µM; in [2], more than 10 µM; at Cytochrome P450 3A4 it was more than 40 µM; in data set [4], more than 10 µM. For the same compound, the metabolised at 20 min in data set [3] was 4%; in data set [7] it was 44%. Besides, the Papp in [5] was found to be 5 nm/s. This compound also returned a solubility (thermodynamic) at 16 h in [6] of 73 µM (≈ 22.9 µg/mL).

For orientation: inhibition in vivo means the change of the read-out against control, counted positive when it falls. The low end stands for a weak effect, the high end for a strong effect. The bioavailability is dose-corrected exposure relative to a reference, in per cent. Regarding `Cn1c(CC(=O)Nc2ccc(F)c(Cl)c2)nc(N2CCOCC2)cc1=O`, the 50% inhibitory concentration (IC50) in data set [1] was 0.079 µM; in data set [8], 2.21 µM; in data set [10], more than 10 µM; on Cytochrome P450 3A4, more than 40 µM; in data set [4] it was 8.28 µM; in data set [30], 0.042 µM. Further, the inhibition in vivo at 30 mg/kg with Mus musculus [9] was 23%; with Mus musculus [11] it was 86%; in the data set on Mus musculus [14], 0%; in the data set on Mus musculus [29], 91%. Besides, the concentration at 6 h in data set [12] came out at 1.6 µM; in data set [15], 1 µM; in [20], 1.7 µM; in [22], 0.4 µM. For the same compound, the concentration at 1 h was 6 µM in data set [13], 10 µM in data set [18], 11 µM in data set [19] and 4.5 µM in [28]. For the same compound, the inhibition in vivo at 244 mg/kg with Mus musculus [16] was found to be 0%; with Mus musculus [23] it was 73%; in the data set on Mus musculus [26], 0%; with Mus musculus [31] it was 63%. Further, the bioavailability in [17] was determined as 52%. Moreover, the metabolised at 20 min turned out to be 12% in data set [3] and 44% in data set [7]. Also, the half-life in data set [21] was 1.4 h. Further, in the data set with Mus musculus [24], the CLH worked out at 1.6 L/h/kg. Besides, the Vd in data set [25] amounted to 1.3 L/kg. The Ratio in [27] is 4. Moreover, in data set [5], the Papp amounted to 66 nm/s. The same compound showed a thermodynamic solubility at 16 h in data set [6] of 5 µM (≈ 1.9 µg/mL).
